Compound activity (PubChem BioAssay)
The entries come from a sample that favours hits as a whole.
NOD2 RIPK2 PPI = NOD2-RIPK2 binding disruptors in cells, primary screen, fluorescence, CHO cells, BLA complementation; Receptor-interacting serine/threonine-protein kinase 2 (Homo sapiens), O43353; CCF4 ratio; inhibition, % at 4.98 µM; 360,000 compounds, 0.38% hits; AID 624267, 2012; in the data active = inhibition above about 21%;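 also: 0% = vehicle only and 100% = reference blocker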
XBP1 UPR activ = activators of adaptive XBP1 UPR arm, primary screen, cell-based, CHO-XBP1 luciferase reporter, luminescence, uHTS; activation, % at 20 µM; 330,000 compounds, 0.33% hits; IRE1-XBP1 UPR activation; percent of tunicamycin response, DMSO as zero;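 active = versus positive control, 20 µM dose yields 30% or more activation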;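 also: 100% = tunicamycin at 10 µg/mL and 0% = DMSO only wells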
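assay system = CHO-XBP1 luciferase reporter cells | amount = 1000 cells/well | buffer or medium = F12 plus 10% FBS | compound dosing = single point, 20 µM final compound, 1% DMSO | incubation = 16-18 h cell attachment at 37 °C, then 6 h compound exposure | detection = Steady-Glo luminescence read | controls = tunicamycin 10 µg/mL and vehicle-only wells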
TLR4 MyD88 comp = inhibitors of TLR4-MyD88 association in cells, primary screen, cell-based, HeLa CL3-4, BLA complementation, FRET ratio. Toll-like receptor 4 (Homo sapiens) + Myeloid differentiation primary response protein …. inhibition, % at 8.4 µM. HeLa CL3-4 TLR4/MyD88 BLA complementation. AID 861, 2007. 200,000 compounds, 0.18% hits; in the data active = inhibition above about 25%;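 also: 0% = vehicle and 100% = reference inhibitor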
CHOP inh = inhibitors of CHOP promoter induction, primary screen, cell-based, unfolded protein response, luciferase reporter | CHO-K1 CHOP-promoter luciferase, tunicamycin-induced, 15-18 h | inhibition, % at 10 µM | 220,000 compounds, 3.8% hits;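 active = compounds that reduced the stress-induced luciferase reporter signal by more than about 70% of percent inhibition, limit read from the data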;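 also: 0% = tunicamycin plus vehicle and 100% = wells without tunicamycin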
TLR9-MyD88 inh = inhibitors of TLR9-MyD88 association in cells, primary screen, cell-based, CHO, BLA complementation, fluorescence | CCF4 FRET ratio | inhibition, % at 4.98 µM | 340,000 compounds, 0.21% hits;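 active = inhibition above the mean over all tested compounds plus 3 SD, cut at about 21% in these data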;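 also: 0% = DMSO only wells and 100% = clavulanate BLA inhibitor control wells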
UPR CHOP act = activators of apoptotic CHOP UPR arm, primary screen, cell-based, CHO-CHOP luciferase reporter, luminescence, uHTS. UPR activation; percent of tunicamycin response over DMSO baseline. activation, % at 10 µM. 330,000 compounds, 0.34% hits. AID 449763, 2010;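 active = at 10 µM dose, activation of 40% or more, normalized to positive control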;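 also: 100% = tunicamycin at 10 µg/mL and 0% = DMSO alone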
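Dosing – one dose, 10 µM in 0.5% DMSO · System – CHO-CHOP cells, stable luciferase reporter of PERK-eIF2a-CHOP signalling · Input – 500 cells/well · Control set – tunicamycin 10 µg/mL final as positive, DMSO-only wells as negative · Timing – 6 h compound treatment, 37 °C · Measure – % activation vs tunicamycin · Technique – luminescence read with Steady-Glo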
TLR9-MyD88 cf = TLR9-MyD88 association inhibitors, retest, confirmation, cell-based, CHO, BLA complementation, fluorescence, triplicate; shares compounds with TLR9-MyD88 inh; CCF4 FRET ratio; inhibition, % at 4.98 µM; 680 compounds, 51% hits;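 active = mean inhibition across three repeats above about 21% taken from the earlier screen, limit read from the data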;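 also: blue over green emission ratio reports constitutive TLR9 MyD88 association via BLA complementation; 0% = DMSO vehicle wells and 100% = clavulanate BLA inhibitor wells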
Target sequence (Q9NR96 whole entry, looked up): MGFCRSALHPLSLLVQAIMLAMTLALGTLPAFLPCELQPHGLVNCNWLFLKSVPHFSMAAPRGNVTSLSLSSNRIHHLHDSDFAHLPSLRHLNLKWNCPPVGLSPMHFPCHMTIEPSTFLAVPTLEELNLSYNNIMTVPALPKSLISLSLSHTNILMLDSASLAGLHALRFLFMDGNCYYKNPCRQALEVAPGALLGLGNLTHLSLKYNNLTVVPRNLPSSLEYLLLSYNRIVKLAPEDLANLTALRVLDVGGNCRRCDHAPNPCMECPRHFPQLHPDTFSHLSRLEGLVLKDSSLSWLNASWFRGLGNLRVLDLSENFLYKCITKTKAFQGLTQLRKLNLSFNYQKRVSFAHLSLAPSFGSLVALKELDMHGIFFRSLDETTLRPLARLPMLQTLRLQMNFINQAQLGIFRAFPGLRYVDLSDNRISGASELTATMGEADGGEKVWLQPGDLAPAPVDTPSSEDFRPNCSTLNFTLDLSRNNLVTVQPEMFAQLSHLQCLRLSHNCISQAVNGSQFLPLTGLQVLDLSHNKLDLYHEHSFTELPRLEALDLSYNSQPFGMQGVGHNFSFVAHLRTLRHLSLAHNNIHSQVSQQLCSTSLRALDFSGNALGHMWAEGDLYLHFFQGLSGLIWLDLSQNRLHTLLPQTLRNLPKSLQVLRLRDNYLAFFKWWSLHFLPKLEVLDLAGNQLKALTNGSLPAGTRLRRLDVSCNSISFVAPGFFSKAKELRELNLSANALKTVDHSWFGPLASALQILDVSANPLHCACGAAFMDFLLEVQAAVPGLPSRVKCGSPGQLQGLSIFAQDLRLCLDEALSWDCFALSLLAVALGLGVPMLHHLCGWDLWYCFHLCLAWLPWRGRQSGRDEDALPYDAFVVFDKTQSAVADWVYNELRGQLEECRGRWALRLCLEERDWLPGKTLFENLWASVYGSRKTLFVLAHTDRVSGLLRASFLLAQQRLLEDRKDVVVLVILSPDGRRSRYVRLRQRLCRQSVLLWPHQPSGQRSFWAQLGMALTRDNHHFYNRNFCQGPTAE
BLA counter-1 = beta-lactamase reporter inhibitors in CHO cells, artefact control for TLR9-MyD88 binding inhibitor project, cell-based, fluorescence; shares compounds with TLR9-MyD88 inh; CHO-BLA cells, CCF4 FRET ratio, BLA reporter; inhibition, % at 4.98 µM; 680 compounds, 7% hits; AID 540251, 2011;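 active = mean inhibition above a 50% cutoff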;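 also: counterscreen of TLR9-MyD88 hits on CMV-driven BLA in CHO-K1 cells; 0% = DMSO alone and 100% = clavulanate blocking BLA; higher means less blue over green ratio so more BLA blockade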
TLR9 CHO tox = CHO cell viability loss – luminescence, single concentration, cytotoxicity control for TLR9-MyD88 binding inhibitor project | shares compounds with TLR9-MyD88 inh | TLR9-MyD88 CHO cells cytotoxicity | inhibition, % at 4.98 µM | 680 compounds, 39% hits | AID 588336, 2011; in the data active = inhibition above about 11%
NOD2-RIPK2 conf = NOD2-RIPK2 binding disruptors, retest, confirmation, fluorescence, CHO cells, BLA complementation, triplicate | shares compounds with NOD2 RIPK2 PPI | CCF4 FRET | inhibition, % at 4.98 µM | 1,200 compounds, 70% hits | AID 624370, 2012;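 active = mean inhibition across replicates above a set limit taken from the earlier primary screen, cut at about 21% in these data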;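 also: 0% = DMSO-only wells and the high end = clavulanate BLA-blocked wells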
BLA counter-2 = hits BLA reporter in NOD2-RIPK2 inhibitor counterscreen; CHO BLA reporter, CCF4 FRET ratio; 1,200 compounds, 57% hits; shares compounds with NOD2 RIPK2 PPI; AID 624371; inhibition, % at 4.98 µM;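 active = mean inhibition above the low-control mean inhibition plus three low-control SD, cut at about 11% in these data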;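 also: 0% = DMSO only wells and 100% = clavulanate high control wells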
Starred values were filed as active, the others as inactive; nt = no result given; + = active, no number.

SMILES | NOD2 RIPK2 PPI | XBP1 UPR activ | TLR4 MyD88 comp | CHOP inh | TLR9-MyD88 inh | UPR CHOP act | TLR9-MyD88 cf | BLA counter-1 | TLR9 CHO tox | NOD2-RIPK2 conf | BLA counter-2
COC(=O)c1cn[nH]c1NC(=S)Nc1ccc(C)cc1Cl | 50* | -2 | -8 | -34 | 23* | 2 | 8 | 4 | 4 | 27* | 12*
Cc1ccccc1NC(=O)Cc1nc(COC(=O)c2ccc(S(C)(=O)=O)c([N+](=O)[O-])c2)cs1 | 45* | -6 | nt | nt | 25* | -9 | 17 | 6 | 84* | 50* | 11*
CCC(C)Sc1ccc(-c2nc3cnccn3c2NC2CCCCC2)cc1 (centres undefined) | 27* | 8 | nt | nt | 35* | 2 | 46* | 48 | 3 | 65* | 72*
COc1ccc(/C=C/c2cc(C(=O)O)c3ccccc3n2)cc1 | 48* | -7 | nt | 55 | 24* | -9 | 0 | 1 | 14* | 14 | 13*
Oc1ccc(/C=C/c2ccc3cccc(O)c3n2)cc1Br | 27* | 6 | nt | nt | 27* | 3 | 10 | 14 | 2 | 39* | 47*
O=C1N/C(=C/c2cccn2-c2ccc(F)cc2)C(=O)N1Cc1ccccc1 | 75* | -2 | 10 | 69 | 61* | 0 | 51* | 52* | 10 | 85* | 89*
N#Cc1cccc(NC(=O)c2cc(C3CCCCN3C(=O)CCCc3ccccc3)on2)c1 (centres undefined) | 2 | nt | nt | nt | nt | nt | nt | nt | nt | nt | nt
CC1CCN(c2ccc3c(c2)S(=O)(=O)c2ccccc2C3=O)CC1 | 19 | 11 | nt | nt | 32* | 3 | 22* | 24 | 5 | nt | nt
CCNC(=O)C1CCCN(C(=O)c2ccc(C(=O)OC)cc2)CC1 (centres undefined) | -6 | nt | nt | nt | nt | nt | nt | nt | nt | nt | nt
COc1cc(/C=C/C(=O)O)cc(S(=O)(=O)NCc2ccc3c(c2)OCO3)c1OC | -7 | 1 | 1 | -7 | 21* | -1 | 3 | 0 | -5 | nt | nt
COc1ccccc1NS(=O)(=O)NC(=O)c1c(C)[nH]c2ccccc12 | -6 | 0 | nt | nt | 21* | 3 | -2 | -4 | 3 | nt | nt
Cc1cccc(OCCCN2CCCCCC2)c1 | 2 | -2 | 6 | -12 | -8 | 1 | nt | nt | nt | nt | nt
CCCCNc1c(-c2ccc(OC)c(SC3CCCCC3)c2)nc2cnccn12 | 40* | 3 | nt | nt | 21* | 2 | 16 | 20 | 3 | 29* | 42*
Cc1nn(C(=O)c2cccc([N+](=O)[O-])c2)c(C)c1Cl | -11 | 1 | nt | nt | 3 | -1 | nt | nt | nt | nt | nt
O=c1c2c([N+](=O)[O-])cc([N+](=O)[O-])cc2sn1Cc1ccccc1 | 26* | -5 | nt | nt | 32* | 8 | 20 | 5 | 95* | 12 | 9
O=c1oc2c(O)cccc2cc1-c1nc2ccccc2[nH]1 | 58* | -4 | nt | nt | 54* | 1 | 45* | 54* | 9 | 73* | 79*
CCOC(=O)C1(C)CCN1C(=O)c1oc2ccccc2c1C (centres undefined) | -11 | nt | nt | nt | nt | nt | nt | nt | nt | nt | nt
COC(=O)c1scc2c(=O)cc(C(F)(F)F)[nH]c12 | 72* | -2 | nt | -6 | 63* | -1 | 50* | 55* | -2 | 74* | 78*
CCCOc1ccc(C(=O)CCNC(Cc2c[nH]c3ccccc23)C(=O)O)cc1 (centres undefined) | 2 | -10 | nt | nt | -1 | 14 | nt | nt | nt | nt | nt
CC(C)CSc1nc2c(c(=O)[nH]c(=O)n2C)n1CCc1ccccc1 | -2 | 4 | 5 | 52 | -12 | 2 | nt | nt | nt | nt | nt
Cc1cc(C)cc(OC(C)C(=O)Nc2ccc(S(=O)(=O)Nc3cc(C)nc(C)n3)cc2)c1 (centres undefined) | -1 | -4 | nt | nt | 7 | -2 | nt | nt | nt | nt | nt
COc1ccc(C(=O)/C=C/C(=O)N(CC(=O)NC2CCCCC2)CC2CCCO2)c(O)c1 (centres undefined) | 87* | -14 | 23 | 108* | 26* | 4 | 34* | 20 | 97* | 93* | 22*
Cc1ccccc1N1CCN(c2ncnc3c2cnn3Cc2ccc(Cl)cc2)CC1 | -6 | -3 | 4 | 38 | 7 | 0 | nt | nt | nt | nt | nt
O=C(/C=C/c1ccccc1Cl)c1ccccc(=O)c1O | -4 | nt | -1 | -64 | -13 | nt | nt | nt | nt | nt | nt
COC(=O)COc1ccc(S(=O)(=O)NC2CCCCCC2)cc1 | -12 | -4 | 4 | -26 | -15 | -1 | nt | nt | nt | nt | nt
SMILES | NOD2 RIPK2 PPI | XBP1 UPR activ | TLR4 MyD88 comp | CHOP inh | TLR9-MyD88 inh | UPR CHOP act | TLR9-MyD88 cf | BLA counter-1 | TLR9 CHO tox | NOD2-RIPK2 conf | BLA counter-2
Fc1cccc(Cc2noc(CN3CCCCC3c3ccccn3)n2)c1 (centres undefined) | -3 | 0 | 1 | 11 | 6 | 0 | nt | nt | nt | nt | nt
Cc1ccc(NC(=O)c2ccc(C)cc2)cc1 | 7 | -3 | nt | nt | -3 | 1 | nt | nt | nt | nt | nt
Cc1nc(N2CCN(S(=O)(=O)c3ccccc3C#N)CC2)c2c(-c3ccccc3)csc2n1 | -2 | 0 | nt | nt | 2 | 1 | nt | nt | nt | nt | nt
COc1ccc(Cl)cc1N1C(=O)CN(Cc2cc(OC)c(OC)c(OC)c2)C1=S | -13 | -6 | nt | nt | -3 | 2 | nt | nt | nt | nt | nt
CC(OC(=O)/C(C#N)=C/c1ccc(N(C)C)cc1)C(=O)NCc1ccco1 (centres undefined) | 4 | 0 | nt | nt | 24* | 4 | 8 | 9 | -4 | nt | nt
O=C(Cn1sc2ccccc2c1=O)Nc1ccc(Br)cc1 | 28* | nt | nt | nt | 31* | nt | 17 | 0 | 81* | 34* | 6
